{"source": "ChEMBL document CHEMBL1122328", "about": "“Hypolipidemic activity of phthalimide derivatives. 2. N-phenylphthalimide and derivatives” (1983)", "type_in_all_cases": "functional", "key": {"Mus musculus [1]": {"tested_on": "Mus musculus", "assay": "In vitro effect on CF1 male mouse on acyltransferase after 16 days at a dose of 60 (mg/kg)/day", "how_it_was_run": "(§1)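 In vivo enzyme study. CF₁ male mice were dosed ip for 16 days in 1% CMC, and liver was homogenised to 10% in 0.25 M sucrose with 0.001 M EDTA. Enzymes assayed: acetyl-CoA synthetase as hydroxamate at 540 nm after 30 min at 37 °C; HMG CoA reductase with [1-¹⁴C]acetate in 9000g supernatant for 60 min at 37 °C; fatty acid synthetase with [2-¹⁴C]malonyl-CoA; acyltransferase with [³H]glycerol 3-phosphate and microsomes for 10 min; phosphatidate phosphohydrolase as released phosphate at 820 nm after 30 min. N = 6; reported as % control.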"}, "Mus musculus [2]": {"tested_on": "Mus musculus", "assay": "Effect on neutral lipids from CF1 male mice after 16 days at a dose of 40 (mg/kg/day)", "how_it_was_run": "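Dosing was ip in CF₁ male mice (~25 g) for 16 days, with compound suspended in 1% carboxymethylcellulose. Liver was then taken and homogenised to 10% in 0.25 M sucrose with 0.001 M EDTA. Lipid was extracted from a 2 mL aliquot by the Folch and Bligh–Dyer methods and total mg of lipid was weighed. Cholesterol (Liebermann–Burchard), triglycerides (kit), neutral lipids and phospholipids were then measured; N = 6; reported as % of vehicle control.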"}, "Mus musculus [3]": {"tested_on": "Mus musculus", "assay": "Effect on Serum cholesterol levels on CF1 male mice at a dose of 12.5 (mg/kg)/day after 9 days", "how_it_was_run": "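CF1 male mice (~25 g), drug suspended in 1% carboxymethylcellulose in water, given ip daily for 16 days; n = 6; vehicle control. Tail-vein blood on days 9 and 16, serum cholesterol by modified Liebermann–Burchard reaction; day-14 serum triglyceride by commercial kit; expressed as % control.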"}, "Mus musculus [4]": {"tested_on": "Mus musculus", "assay": "In vitro effect on CF1 male mouse onAc-CoA carboxylase after 16 days at a dose of 10 (mg/kg)/day", "details": "in the assay text read “In vivo” for “In vitro”", "how_it_was_run": "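Mice (CF1 males) given agent ip daily for 16 days in 1% carboxymethylcellulose; liver 10% homogenate in 0.25 M sucrose + 0.001 M EDTA. Acetyl-CoA carboxylase first polymerized 30 min at 37 °C, then incubated 30 min at 37 °C with sodium [14C]bicarbonate (41.0 mCi/mmol); incorporated label counted. Activity as % of vehicle control; N = 6.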"}, "Mus musculus [5]": {"tested_on": "Mus musculus", "assay": "In vitro effect on CF1 male mouse on Ac-CoA synthetase after 16 days at a dose of 20 (mg/kg)/day", "how_it_was_run": "as §1"}, "Mus musculus [6]": {"tested_on": "Mus musculus", "assay": "In vitro effect on CF1 male mouse on Ac-CoA synthetase after 16 days at a dose of 40 (mg/kg)/day", "how_it_was_run": "as §1"}, "Mus musculus [7]": {"species": "Mus musculus", "assay": "In vitro effect on CF1 male mouse on HMGCoA reductase"}, "Rattus norvegicus [8]": {"tested_on": "Rattus norvegicus", "assay": "Effect on Serum cholesterol levels on Holtzman rats at a dose of 20 (mg/kg)/day after 9 days", "how_it_was_run": "(§2)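 Holtzman male rats (~200 g) dosed orally by intubation needle daily for 16 days, drug suspended in 1% carboxymethylcellulose; n = 6; vehicle control. Tail-vein serum cholesterol on days 9 and 16 by modified Liebermann–Burchard reaction; day-14 serum triglyceride by commercial kit; % control.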"}, "Rattus norvegicus [9]": {"tested_on": "Rattus norvegicus", "assay": "Effect on Serum triglceride levels on Holtzman rats at a dose of 10 (mg/kg)/day after 14 days", "how_it_was_run": "as §2"}, "Rattus norvegicus [10]": {"tested_on": "Rattus norvegicus", "assay": "Effect on low density Triglycerides Holtzman rats after 14 days administration", "how_it_was_run": "(§3)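 Holtzman male rats (~400 g) given drug at 20 (mg/kg)/day for 14 days; on day 14 blood taken from the abdominal aorta and serum separated by centrifugation at 3500 rpm; lipid and protein content of the lipoprotein fractions measured.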"}, "Rattus norvegicus [11]": {"tested_on": "Rattus norvegicus", "assay": "Effect on low density Protein Holtzman rats after 14 days administration", "how_it_was_run": "as §3"}}}
{"compound": "CC(=O)c1ccccc1N1C(=O)c2ccccc2C1=O", "values": [{"measurement": "Control", "setting": "Mus musculus [1]", "result": 45, "unit": "%"}, {"measurement": "Control", "setting": "Mus musculus [2]", "result": 62, "unit": "%"}, {"measurement": "Control", "setting": "Mus musculus [3]", "result": 83, "unit": "%"}, {"measurement": "Control", "setting": "Mus musculus [4]", "result": 8, "unit": "%"}, {"measurement": "Control", "setting": "Mus musculus [5]", "result": 46, "unit": "%"}, {"measurement": "Control", "setting": "Mus musculus [6]", "result": 59, "unit": "%"}, {"measurement": "Control", "setting": "Mus musculus [7]", "result": 91, "unit": "%"}, {"measurement": "Control", "setting": "Rattus norvegicus [8]", "result": 76, "unit": "%"}, {"measurement": "Control", "setting": "Rattus norvegicus [9]", "result": 76, "unit": "%"}, {"measurement": "Control", "setting": "Rattus norvegicus [10]", "result": 52, "unit": "%"}, {"measurement": "Control", "setting": "Rattus norvegicus [11]", "result": 95, "unit": "%"}]}
